Active and inactive are the calls of the source. The rule behind the calls is not given here.
Columns and labels:
[1] = system: MCF7; assay: Cytotoxicity against human MCF7 cells assessed as growth inhibition after 24 hrs by MTT assay; format: functional, cell-based; settings: MCF7, 24 h
In short: (§1)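 Cells seeded at 8000/well in RPMI-1640 with 10% heat-inactivated FBS and left to adhere 10 h. Compound then added in RPMI-1640 with 1% FBS and 0.1% DMSO for 24 h at 37 °C. MTT added for 4 h, formazan dissolved in DMSO, OD read at 590 nm. Inhibition calculated relative to control and zero-setting wells; IC50 derived from inhibition ratios; two experiments in triplicate.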

[2] = system: HeLa; assay: Cytotoxicity against human HeLa cells assessed as growth inhibition after 24 hrs by MTT assay; format: functional, cell-based; in short: as §1
[3] = Cytotoxicity against human 3AO cells assessed as growth inhibition after 24 hrs by MTT assay; format: functional, cell-based; in short: as §1
[4] = system: K562; assay: Cytotoxicity against human K562 cells assessed as growth inhibition after 24 hrs by MTT assay; format: functional, cell-based; settings: K562, 24 h; in short: as §1
[5] = Cytotoxicity against human PC3 cells assessed as growth inhibition after 24 hrs by MTT assay; format: functional, cell-based; settings: PC-3, 24 h; in short: as §1
[6] = Cytotoxicity against human BEAS2B cells assessed as growth inhibition after 24 hrs by MTT assay; format: cell-based; settings: BEAS-2B; in short: as §1
[7] = system: HUVEC; assay: Antiangiogenic activity against HUVEC cells assessed as inhibition of VEGF-induced tube formation after 8 hrs by microscopic analysis; format: functional, cell-based; settings: Homo sapiens
In short: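 HUVECs trypsinized and seeded on Matrigel (polymerized 1 h, 37 °C) at 10^5 cells/well, incubated with compound at 0.1, 1 and 10 µg/mL for 8 h at 37 °C in CO2 until tube networks formed; Pazopanib as positive control. Morphology imaged in five random fields per well; experiment repeated 3 times.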

[8] = molecular target: Fibroblast growth factor receptor 1 (Homo sapiens) (UniProt P11362); assay: Inhibition of human recombinant FGFR1 at 1 uM after 50 mins by microtiter plate based luciferase reporter gene assay
Sequence of Fibroblast growth factor receptor 1 (Homo sapiens) (P11362 22-822 limits assumed): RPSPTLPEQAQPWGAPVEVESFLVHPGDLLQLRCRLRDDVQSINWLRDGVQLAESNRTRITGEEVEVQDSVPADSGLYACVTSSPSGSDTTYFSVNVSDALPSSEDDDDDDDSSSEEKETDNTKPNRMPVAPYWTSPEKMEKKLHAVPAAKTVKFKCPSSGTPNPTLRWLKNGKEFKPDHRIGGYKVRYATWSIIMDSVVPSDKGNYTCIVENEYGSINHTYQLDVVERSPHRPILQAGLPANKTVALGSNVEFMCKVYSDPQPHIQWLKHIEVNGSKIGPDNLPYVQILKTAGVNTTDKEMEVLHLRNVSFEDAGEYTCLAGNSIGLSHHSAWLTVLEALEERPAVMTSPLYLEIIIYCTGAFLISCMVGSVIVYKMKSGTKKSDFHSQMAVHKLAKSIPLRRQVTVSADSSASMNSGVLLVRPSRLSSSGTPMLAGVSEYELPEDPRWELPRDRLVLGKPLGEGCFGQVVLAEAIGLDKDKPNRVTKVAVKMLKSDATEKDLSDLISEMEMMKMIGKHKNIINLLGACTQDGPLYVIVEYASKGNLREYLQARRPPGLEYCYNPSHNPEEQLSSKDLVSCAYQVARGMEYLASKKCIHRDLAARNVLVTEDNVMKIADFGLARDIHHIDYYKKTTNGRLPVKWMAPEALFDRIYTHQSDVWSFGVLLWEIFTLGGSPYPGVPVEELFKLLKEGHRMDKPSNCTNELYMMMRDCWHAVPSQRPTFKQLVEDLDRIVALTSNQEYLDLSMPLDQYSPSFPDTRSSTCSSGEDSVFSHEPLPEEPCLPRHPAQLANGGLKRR

[9] = species: Danio rerio; assay: Antiangiogenic activity against transgenic zebra fish embryos expressing green fluorescence protein assessed as inhibition of intersegmental vessel formation at 10 to 100 uM after 24 hrs by confocal fluorescence microscopy; format: functional, organism-based
In short: (§2)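 Tg(flk1:GFP) embryos, dechorionated one day post-fertilization, 10 per well in 3 mL assay solution with 0.1% PTU added; compounds at 10, 50, 100 µM, 0.2% DMSO as vehicle control, vatalanib as positive control; 28 °C. ISV formation scored by confocal microscopy (50- and 100-fold) after 24 h treatment; repeated at least three times.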

[10] = molecular target: Vascular endothelial growth factor receptor 2 (Homo sapiens) (UniProt P35968); settings: at 1 µM
Sequence of Vascular endothelial growth factor receptor 2 (Homo sapiens) (P35968 whole entry): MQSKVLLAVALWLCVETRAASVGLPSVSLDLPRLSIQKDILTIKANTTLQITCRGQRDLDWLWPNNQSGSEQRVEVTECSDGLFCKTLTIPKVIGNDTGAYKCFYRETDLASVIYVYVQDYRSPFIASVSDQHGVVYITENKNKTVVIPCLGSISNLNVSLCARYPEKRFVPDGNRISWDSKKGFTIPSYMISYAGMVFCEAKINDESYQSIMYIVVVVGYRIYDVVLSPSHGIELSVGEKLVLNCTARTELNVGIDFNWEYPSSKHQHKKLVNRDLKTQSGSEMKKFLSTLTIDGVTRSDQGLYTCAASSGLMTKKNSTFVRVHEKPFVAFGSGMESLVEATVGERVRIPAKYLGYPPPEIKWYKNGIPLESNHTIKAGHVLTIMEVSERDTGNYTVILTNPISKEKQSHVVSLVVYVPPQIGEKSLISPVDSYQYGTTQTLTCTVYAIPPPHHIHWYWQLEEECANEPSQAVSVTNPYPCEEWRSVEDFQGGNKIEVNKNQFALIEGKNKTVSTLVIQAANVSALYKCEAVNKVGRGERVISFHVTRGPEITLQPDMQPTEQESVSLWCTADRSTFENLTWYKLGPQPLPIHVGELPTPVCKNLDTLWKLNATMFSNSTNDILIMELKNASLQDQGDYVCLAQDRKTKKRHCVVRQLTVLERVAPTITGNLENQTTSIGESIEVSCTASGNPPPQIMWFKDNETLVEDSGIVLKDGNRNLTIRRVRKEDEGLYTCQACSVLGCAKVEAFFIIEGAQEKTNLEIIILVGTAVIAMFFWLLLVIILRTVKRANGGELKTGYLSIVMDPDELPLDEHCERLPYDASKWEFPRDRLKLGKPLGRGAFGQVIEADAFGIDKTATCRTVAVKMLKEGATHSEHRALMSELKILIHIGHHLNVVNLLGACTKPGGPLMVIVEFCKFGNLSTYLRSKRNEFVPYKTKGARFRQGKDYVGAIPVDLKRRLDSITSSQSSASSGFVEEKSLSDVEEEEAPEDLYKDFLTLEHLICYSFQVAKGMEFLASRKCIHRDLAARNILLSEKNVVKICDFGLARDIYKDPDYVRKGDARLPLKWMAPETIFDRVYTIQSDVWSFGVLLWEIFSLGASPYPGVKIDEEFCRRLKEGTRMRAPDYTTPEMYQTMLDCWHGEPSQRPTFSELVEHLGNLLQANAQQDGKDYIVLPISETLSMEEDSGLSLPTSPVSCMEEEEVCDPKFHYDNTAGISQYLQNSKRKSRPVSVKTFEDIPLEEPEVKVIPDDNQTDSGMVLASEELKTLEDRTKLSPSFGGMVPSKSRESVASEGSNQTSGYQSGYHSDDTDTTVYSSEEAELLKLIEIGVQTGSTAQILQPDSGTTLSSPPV

[11] = species: Danio rerio; assay: Antiangiogenic activity against transgenic zebra fish embryos expressing green fluorescence protein assessed as inhibition of intersegmental vessel formation at 100 uM after 24 hrs by confocal fluorescence microscopy; format: functional, organism-based; in short: as §2

inhibition [8] [%] | inhibition [10] [%] | SMILES | IC50 [1] [µM] | IC50 [2] [µM] | IC50 [3] [µM] | IC50 [4] [µM] | IC50 [5] [µM] | IC50 [6] [µM] | inhibition [7] | inhibition [9] | inhibition [11]
– | – | Cc1ccc(NC(=O)COc2nc3ccccc3nc2/C=C\c2ccncc2)cc1 | 60.2 | > 100 | > 100 | > 100 | > 100 | > 100 | – | – | –
0 | 37 | O=C(COc1nc2ccccc2nc1/C=C\c1ccncc1)Nc1ccc(Cl)cc1 | > 100 | > 100 | > 100 | 49.9 | > 100 | > 100 | Dose-dependent effect | Active | –
– | – | Cc1nc2ccccc2n(Cc2ccc(NC(=O)c3ccc(Cl)cc3)cc2)c1=O | 47.6 | > 100 | > 100 | > 100 | 39.6 | > 100 | – | – | –
5 | 44 | O=C(Cn1c(=O)c(/C=C\c2ccncc2)nc2ccccc21)Nc1ccc(Cl)cc1 | > 100 | > 100 | > 100 | 50.4 | > 100 | > 100 | Dose-dependent effect | Dose-dependent effect | –
– | – | Cc1ccc(Nc2nccc(N(C)c3ccc4c(C)n(C)nc4c3)n2)cc1S(N)(=O)=O [PAZOPANIB] | 76.8 | > 100 | 50.2 | 89.3 | > 100 | > 100 | – | – | –
8 | 56 | O=C(Cn1c(=O)c(/C=C\c2ccncc2)nc2ccccc21)Nc1ccc(Cl)c(Cl)c1 | 47.6 | > 100 | > 100 | > 100 | > 100 | > 100 | Dose-dependent effect | Dose-dependent effect | –
– | – | Cc1nc2ccccc2n(CC(=O)Nc2ccc(F)cc2)c1=O | > 100 | 55.5 | > 100 | > 100 | > 100 | > 100 | – | – | –
– | – | COc1cc2nc(/C=C\c3ccncc3)c(=O)n(CC(=O)Nc3ccccc3)c2cc1OC | > 100 | > 100 | 55.6 | > 100 | > 100 | > 100 | – | – | –
0 | 19 | Cc1nc2ccccc2n(CC(=O)Nc2ccc(Cl)cc2)c1=O | > 100 | > 100 | 40.2 | > 100 | > 100 | > 100 | Dose-dependent effect | – | Active
– | – | COc1ccc(NC(=O)Cn2c(=O)c(/C=C\c3ccncc3)nc3ccccc32)cc1OC | > 100 | > 100 | > 100 | 55.2 | > 100 | > 100 | – | – | –
– | – | Cc1ccccc1NC(=O)Cn1c(=O)c(/C=C\c2ccncc2)nc2ccccc21 | > 100 | > 100 | 69.7 | > 100 | > 100 | > 100 | – | – | –
– | – | O=C(Cn1c(=O)c(/C=C\c2ccncc2)nc2ccccc21)Nc1ccccc1 | > 100 | > 100 | > 100 | 55.5 | > 100 | > 100 | – | – | –
– | – | Cc1nc2ccccc2nc1OCC(=O)Nc1ccc(Cl)cc1 | > 100 | > 100 | > 100 | > 100 | 68 | > 100 | – | – | –
– | – | Cc1ccc(NC(=O)COc2nc3ccccc3nc2C)cc1 | > 100 | 74.6 | > 100 | > 100 | > 100 | > 100 | – | – | –
2 | 6 | O=C(Cn1c(=O)c(/C=C\c2ccncc2)nc2ccccc21)Nc1ccc(F)cc1 | 49 | > 100 | > 100 | > 100 | 59.9 | > 100 | Dose-dependent effect | inactive | –
– | – | Cc1ccc(C(=O)Nc2ccc(Cn3c(=O)c(C)nc4ccccc43)cc2)cc1 | > 100 | > 100 | > 100 | > 100 | > 100 | > 100 | – | – | –

From ChEMBL document CHEMBL3774355, “Quinoxalinone (Part II). Discovery of (Z)-3-(2-(pyridin-4-yl)vinyl)quinoxalinone derivates as potent VEGFR-2 kinase inhibitors” (Bioorg Med Chem, 2016)
